Experimental findings from ChEMBL document CHEMBL1687925, “Structure-activity relationships of cycloalkylamide derivatives as inhibitors of the soluble epoxide hydrolase” (J Med Chem, 2011) are described below.

Values after ≈ are worked out from the molar mass of the structure shown.

Data set [1] can be described thus: Inhibition of human soluble epoxide […] using fluorescent CMNPC as substrate after 10 mins by fluorometric assay. The essentials:
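Recombinant human sEH, expressed in Sf9 cells via baculovirus with a His tag that was later removed, purified by metal-affinity and anion-exchange chromatography. Enzyme at 1 nM final, preincubated with inhibitor 10 min at 30 °C in 25 mM Bis-Tris/HCl pH 7.0. CMNPC then added at 5 μM. 6-Methoxy-2-naphthaldehyde fluorescence (ex 330/em 465 nm) followed for 10 min. IC50 by regression of at least six points; mean of three runs.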

Data set [2] in a line: Aqueous solubility of the compound in […] phosphate buffer at pH 7.4. The data set is classed as physicochemical. The essentials: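 Light-scattering method at 25± 1.5 °C. Compound in DMSO was added at varying concentrations to 0.1 M sodium phosphate, pH 7.4, at 5:95 (v/v) DMSO:buffer. Insolubility was read as the rise in turbidity, measured as optical density at 650 nm.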

Data set [3] can be described thus: Aqueous solubility of the compound in […] phosphate buffer at pH 7.4 relative to AUDA. It is filed as physicochemical.

For orientation: IC50 means the concentration that inhibits the measured activity by half. A higher IC50 goes with lower potency. Take `O=C(NCc1ccccc1)C12CC3CC(CC(C3)C1)C2`: the half-inhibitory concentration (IC50) in data set [1] is above 1000 nM. On the same count and under the same terms, the result for `O=C(NCCCc1ccccc1)C1CC1` reads above 1000 nM.

In data set [1], `O=C(NCCCc1ccccc1)C1CCCC1` came in with a half-maximal inhibitory concentration (IC50) above 1000 nM. Still for that read-out and setting: the result for `O=C(NCCCc1ccccc1)C1CCCCC1` reads 235 nM; that for `O=C(NCCCc1ccccc1)C1CC=CCC1` (stereo unspecified), 222 nM.

In data set [1], `O=C(NCCCc1ccccc1)C1CCC(C(F)(F)F)CC1` (stereo unspecified) registered an IC50 of 64 nM. Same read-out and setting: the result for `CC(C)(C)C1CCC(C(=O)NCCCc2ccccc2)CC1` (stereo unspecified) reads 58 nM; that for `O=C(NCCCc1ccccc1)C1CCC(O)CC1` (stereo unspecified), above 1000 nM. `O=C1CCC(C(=O)NCCCc2ccccc2)CC1` had an IC50 in data set [1] above 1000 nM. The same measure, in the same setting: the value for `O=C(NCCCc1ccccc1)C1CCC(CO)CC1` (stereo unspecified) was 243 nM; that for `O=C(NCCCc1ccccc1)C1CCCO1` (stereo unspecified) was above 1000 nM. Still for that read-out and setting: the result for `O=C(NCCCc1ccccc1)C1CCOCC1` reads above 1000 nM; that for `COC(=O)C1CCC(C(=O)NCCCc2ccccc2)CC1` (stereo unspecified), 78 nM. As for `O=C(O)C1CCC(C(=O)NCCCc2ccccc2)CC1` (stereo unspecified), the IC50 in data set [1] was above 1000 nM. `COC(=O)C1CCCCC1C(=O)NCCCc1ccccc1` (stereo unspecified) came in with an IC50 in data set [1] above 1000 nM. Regarding `COC(=O)C1C2C=CC(C2)C1C(=O)NCCCc1ccccc1` (stereo unspecified), the half-maximal inhibitory concentration (IC50) in data set [1] is above 1000 nM. Molecule `O=C(NCCCc1ccccc1)C12CC3CC(CC(C3)C1)C2` showed an IC50 in data set [1] of 41 nM. The molecule `O=C(NCCCc1ccccc1)C1CCc2ccccc2C1` (stereo unspecified) came in with an IC50 in data set [1] of 15 nM. This IC50 is about 2.7-fold lower than that of the molecule before.

As to `O=C(NCCCc1ccccc1)C1(c2ccccc2)CC1`, the half-maximal inhibitory concentration (IC50) in data set [1] is above 1000 nM. In data set [1], `O=C(NCCCc1ccccc1)C1(c2ccccc2)CCCC1` yielded an IC50 above 1000 nM.

`O=C(NCCc1ccccc1)C12CC3CC(CC(C3)C1)C2` showed an IC50 in data set [1] of 230 nM. As to `O=C(NCCCCc1ccccc1)C12CC3CC(CC(C3)C1)C2`, the half-maximal inhibitory concentration (IC50) in data set [1] was 180 nM.

`CCOC(=O)c1ccc(NC(=O)C23CC4CC(CC(C4)C2)C3)cc1` displayed a half-inhibitory concentration (IC50) in data set [1] of 101 nM. The same measure, in the same setting: the result for `COc1ccc(NC(=O)C23CC4CC(CC(C4)C2)C3)cc1` reads above 1000 nM.

For orientation: solubility means the dissolved amount per volume that the medium holds. A lower solubility goes with little dissolved substance. In data set [1], `COC(=O)c1ccc(CNC(=O)C23CC4CC(CC(C4)C2)C3)cc1` came in with an IC50 of 9.1 nM. The solubility in data set [2] is 125 µM (≈ 40.9 µg/mL). Further, the “fold change (FC)” value in data set [3] was determined as 2. The molecule `COC(=O)c1ccc(CCNC(=O)C23CC4CC(CC(C4)C2)C3)cc1` returned an IC50 in data set [1] of 230 nM. As to `COC(=O)c1ccc2cc(NC(=O)C34CC5CC(CC(C5)C3)C4)ccc2c1`, the half-inhibitory concentration (IC50) in data set [1] was found to be 65 nM. Against the preceding molecule, the IC50 is about 3.5-fold lower. `COC(=O)c1ccc(CNC(=O)C2CCc3ccccc3C2)cc1` (stereo unspecified): in data set [1], the IC50 was 2.1 nM. Moreover, in data set [2], the solubility was found to be 125 µM (≈ 40.4 µg/mL). For the same molecule, the “fold change (FC)” value in data set [3] is recorded as 2.

With `COC(=O)c1ccc(CNC(=O)c2ccc3ccccc3c2)cc1`, in data set [1], 6.6 nM corresponded to half-maximal inhibition (IC50). For the same molecule, in data set [2], the solubility worked out at 31 µM (≈ 9.9 µg/mL). In the same order, the values of `COC(=O)c1ccc(CNC(=O)c2ccc3cc(O)ccc3c2)cc1` are 1.8 nM and 31 µM (≈ 10.4 µg/mL). In the case of `COC(=O)c1ccc(CNC(=O)c2ccc3cc(OC)ccc3c2)cc1`, in data set [1], the IC50 turned out to be 2.4 nM. In data set [2], this molecule yielded a solubility of 15 µM (≈ 5.24 µg/mL). The molecule `CN(CCCc1ccccc1)C(=O)C12CC3CC(CC(C3)C1)C2` gave an IC50 in data set [1] of 723 nM.

In turn, `O=C(O)CCCCCCCCCCCNC(=O)NC12CC3CC(CC(C3)C1)C2` gave a solubility in data set [2] of 63 µM (≈ 24.7 µg/mL). The molecule `O=C(NCCCc1ccccc1)[C@@H]1C[C@H]1c1ccccc1` (relative stereo) returned a concentration for half-maximal inhibition (IC50) in data set [1] of 288 nM.
